# core dimer inh: inhibitors of HCV core protein dimerization, primary screen, biochemical, TR-FRET, high-throughput. TR-FRET GST/Flag-core106 dimerization, 1536-well. inhibition, % at 5 µM. 0.33% of 300,000 active;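 active means inhibition above the mean of all tested compounds plus 3 SD, set per screening campaign, cut at about 45% in these data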
#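 System – GST-tagged and Flag-tagged HCV core protein residues 1-106 · Repeats – one well for each compound · Technique – TR-FRET 671 and 617 nm emission · Doses – one concentration, 5 µM, in 0.5% DMSO · Times – 4 h, 22.5 °C incubation · Also added – Eu donor and XL665 acceptor anti-tag antibodies · Measure – percent inhibition of core106 dimerization signal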
# PHOSPHO1 block: PubChem AID 1565 | inhibition, % at 13.3 µM | recombinant PHOSPHO1, absorbance phosphatase assay | 1.1% of 290,000 active; in the data active means inhibition above about 60%
# Target sequence (Q8TCT1 whole entry, looked up): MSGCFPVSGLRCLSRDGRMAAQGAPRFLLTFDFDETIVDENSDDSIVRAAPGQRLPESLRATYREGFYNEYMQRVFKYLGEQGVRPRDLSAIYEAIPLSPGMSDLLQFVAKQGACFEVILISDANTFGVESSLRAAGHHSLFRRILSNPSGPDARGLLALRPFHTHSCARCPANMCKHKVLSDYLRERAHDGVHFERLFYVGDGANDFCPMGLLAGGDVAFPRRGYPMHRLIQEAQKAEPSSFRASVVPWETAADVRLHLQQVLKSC
# AI-2 QS mod: Vibrio harveyi AI-2 quorum sensing modulators, primary screen, JMH597 strain, luminescence/OD600 ratio; Vibrio harveyi JMH597 AI-2 luminescence/OD600 ratio, 9 h; stronger effect = lower value; strain lacks LuxN and CqsS sensors; 0 = neutral-control median; activity change, % at 7.5 µM; 0.4% of 300,000 active; AID 2094, 2009; in the data active means activity change below about -75%, passing the limit was not always enough;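 further: luminescence divided by OD600 gain over 9 h not by final OD600 alone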
# HSF-1 act: HSF-1 activators, primary screen, NIH3T3-HGL cells, MG132 stress, luminescence, single point. 1.7% of 300,000 active. NIH3T3-HGL HSF-1 luciferase reporter, 8 h; 100% = twice DMSO control signal. activation, % at 9 µM;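 active means mean replicate activation of at least 50% with a set share of replicates each reaching 50%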
# ALR inh: inhibitors of human ALR sulfhydryl oxidase, primary screen, biochemical, H2O2 detection, HRP-luminol luminescence, single point. AID 485317, 2010. FAD-linked sulfhydryl oxidase ALR (Homo sapiens), P55789. purified ALR, DTT oxidation. inhibition, % (test concentration not listed). 3.8% of 290,000 active;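 active means mean replicate inhibition above about 79%, with every replicate also reaching it, limit read from the data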
# Target sequence (P55789 whole entry, looked up): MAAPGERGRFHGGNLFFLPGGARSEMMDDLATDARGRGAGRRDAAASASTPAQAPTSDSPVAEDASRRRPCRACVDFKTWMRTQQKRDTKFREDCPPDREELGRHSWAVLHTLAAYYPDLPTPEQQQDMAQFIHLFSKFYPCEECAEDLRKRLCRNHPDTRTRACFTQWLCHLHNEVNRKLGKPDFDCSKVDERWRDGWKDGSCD
# HSF1 inhib: HSF1 inhibitors in luciferase reporter cells, primary screen, cell-based, NIH3T3, luminescence. NIH3T3-HGL HSE-luciferase, MG132-induced, luminescence 8 h; stronger effect = lower value. AID 2098, 2009. activity change, negative = inhibition, % at 7.5 µM (by protocol). 0.77% of 300,000 active;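 active means more than half of replicate wells show activity change below -50%, luminescence cut by over half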;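 further: luciferase reports HSF-1 transcriptional activity via heat shock element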
# Numbers stand for hits; – = inactive; · = no result given. In the library only some 6.8% were active in any assay of this set; here they are far more common.
SMILES,core dimer inh,PHOSPHO1 block,AI-2 QS mod,HSF-1 act,ALR inh,HSF1 inhib
O=C(O)CCC(=O)Nc1ccc(C(=O)OCC(=O)c2ccc(Cl)cc2Cl)cc1,–,–,–,–,96,–
CCCn1c(SCC(=O)Nc2ccc(Cl)cc2F)nc(O)cc1=O,·,·,·,·,99,·
CCN(CC)CCn1c(NC(=O)c2ccccc2O)nc2ccccc21,–,–,–,–,–,–
C/C(N)=C(/C#N)C(=O)CSc1nnc(-c2ccccc2Br)o1,–,–,–,115,–,–
C[C@@H]1C(NC(=O)c2ccccc2)CC2CC1C2(C)C (stereo partly specified),–,–,–,73.4,–,–
O=S(=O)([O-])CCC[n+]1c(SCCCS(=O)(=O)O)sc2ccc(Cl)cc21,–,–,–,–,–,–
CC(=O)Nc1ccc(NC(=O)C(C)n2nc([N+](=O)[O-])c(Br)c2C)cc1 (stereo unspecified),–,63,–,–,·,–
Cc1noc(NS(=O)(=O)c2ccc(NC(=O)C34CC5CC(C3)CC(n3cnc(Br)n3)(C5)C4)cc2)c1C,–,–,–,–,·,–
CC(C)OCCCn1c(-c2ccco2)nc2nc3ccccc3nc21,–,–,–,–,98,–
COc1ccccc1C(=O)N(CCC1CCCN1C)c1nc2ccccc2s1 (stereo unspecified),–,–,–,–,–,-71.6
CCN1CCN(C(=O)c2cc3c(-c4ccc(Cl)cc4)nn(C)c3s2)CC1,–,–,–,–,98,–
COc1ccc(N2CCN(Cc3nnnn3C3CCCCC3)CC2)cc1,–,–,–,–,–,–
COc1nn(-c2ccccc2)c(=O)c(Cl)c1Cl,–,–,–,–,–,-93
COc1cc(/C=N/Nc2nc3ccccc3o2)cc(OC)c1O,–,–,–,–,99,–
Cc1nc(-c2cccc(NC(=O)c3ccc(Br)o3)c2)cs1,·,–,–,·,–,·
CC(NCc1ccc(N(C)C)cc1)C1CC2CCC1C2 (stereo unspecified),–,–,–,–,98,–
O=C(/C=C/c1ccc[nH]1)c1ccc(F)cc1,–,–,–,–,–,–
CCOC(=O)C1(CCOc2ccccc2)CCN(Cc2ccc(-n3cccn3)cc2)CC1,–,–,–,–,–,–
COc1cccc(C(=O)Nc2nc(C)cs2)c1,–,–,–,–,–,–
CC(=O)Nc1ccc(S(=O)(=O)NNC(=O)c2ccc(C)cc2)cc1,–,–,–,·,–,·
Cc1ccc2nc(-c3ccc(SCC(=O)O)nc3)[nH]c2c1,–,–,–,–,98,–
CS(=O)(=O)NCCNC(=O)c1cc(OCC(F)(F)F)ccc1OCC(F)(F)F,–,–,–,–,–,–
N/C(Cc1ccc(Cl)cc1Cl)=N\OC(=O)c1ccccc1F,–,–,–,68,·,–
COc1cccc(CNC(=O)CN2C(=O)COc3ccc(S(=O)(=O)N4CCC(C)CC4)cc32)c1,–,–,–,–,–,–
CC(=O)c1ccc(NC(=O)/C(=C\c2ccccc2)NC(=O)/C=C/c2ccccc2)cc1,–,–,–,–,–,–
SMILES,core dimer inh,PHOSPHO1 block,AI-2 QS mod,HSF-1 act,ALR inh,HSF1 inhib
COc1ccc(N2CCN(c3ccc(N)cc3C#N)CC2)cc1,–,–,–,–,86,–
CCCNC(=O)Cn1c(=O)/c(=C\c2ccc(-c3ccc([N+](=O)[O-])cc3)o2)s/c1=C\C(=O)C(C)(C)C,–,–,–,–,–,–
Cc1ccc(N2C(=O)C3C4C=CC(CNC(=S)Nc5ccc(Cl)cc5)(O4)C3C2=O)cc1 (stereo unspecified),–,–,–,55,–,–
Cc1cc(NCc2ccccn2)n2nc(C)c(-c3ccc(Cl)cc3)c2n1,–,–,–,·,–,·
CCC1CCCCN1CCCNC(=O)Cn1c2ccccc2c2nc(=O)cc(C)n21 (stereo unspecified),–,–,–,63.8,–,–
O=S(=O)(NCc1ccccc1F)NCc1ccccc1F,–,–,–,–,–,–
O=[N+]([O-])c1ccc(S(=O)(=O)c2cccc(C(F)(F)F)c2)nc1,–,·,–,–,–,-95.3
Cc1c(Cl)cccc1NC(=O)CSc1nc2c(c(=O)[nH]1)CCCC2,–,–,–,60.2,–,–
CCC1COCCS(=O)(=O)N1Cc1ccccc1C (stereo unspecified),–,–,–,–,–,-61
O=C(c1ccc(Cl)cc1)c1oc2ccccc2c1CS(=O)c1ccccc1 (stereo unspecified),–,98,–,–,–,–
CS(=O)(=O)N(CC(=O)O)c1ccc(C23CC4CC(CC(C4)C2)C3)cc1,–,–,–,–,–,-65
CC(/C=C\c1cccnc1)=C/C(=O)O,–,–,–,–,–,–
COc1ccc(-c2ccc(-c3nc4c(c(=O)[nH]c(=O)n4Cc4ccccc4)n3C)o2)c([N+](=O)[O-])c1,–,–,–,–,–,–
CC(C)CN=C(NS(=O)(=O)c1ccccc1)C(Cl)(Cl)Cl,–,–,–,–,–,-74.1
O=C(CC(SCCO)c1ccc2c(c1)OCO2)c1ccco1 (stereo unspecified),–,–,–,–,97,–
CC(=O)Nc1ccc(NC(=O)C(C)OC(=O)C23CC4CC(CC(Cl)(C4)C2)C3)cc1 (stereo unspecified),·,·,·,·,–,·
COc1ccc(N2CC(C(=O)N3CCN(c4ccccc4OC)CC3)CC2=O)cc1 (stereo unspecified),–,–,–,–,–,–
CCCCn1c(-c2cc(Cl)ccc2OC)n[nH]c1=S,–,60,–,–,–,–
NC(=O)c1ccccc1OCC(=O)Nc1ccc2c(c1)CCC2,·,·,·,·,–,·
COc1cc(CCCN2C(=S)NC[C@H]2Cc2ccc(O)cc2)cc(OC)c1OC,–,–,–,–,–,–
COc1ccc(C2CC(c3ccccc3)=NN2c2ccc(S(N)(=O)=O)cc2)cc1OC (stereo unspecified),–,–,–,–,–,–
Cc1ccc2c(c1)N(C)/C(=C/c1cccc[n+]1C)S2,–,–,–,–,97,–
CNC(=O)c1cc(C(=O)c2ccc(Cl)cc2)c(Br)[nH]1,–,–,–,–,–,–
Cc1nnsc1C(=O)N1CCCC(Nc2ccc(C(C)C)cc2)C1 (stereo unspecified),–,–,–,–,–,–
Cn1c(=O)[nH]c(=O)c2c1nc(Br)n2Cc1cccc(Br)c1,–,–,–,–,–,–
COc1ccc(N(C)S(=O)(=O)c2ccc3c(c2)NC(=O)CC(=O)N3)c(OC)c1,–,70,–,–,–,–
Cc1ccc2nc3c(c(Nc4cccc(O)c4)c2c1)CCC3,–,–,–,–,98,–
O=C(N/N=C/c1ccccc1)c1ccco1,–,–,–,–,–,–

# Source: PubChem BioAssay (several laboratories)
